# Laboratory results as given in ChEMBL document CHEMBL2311534, “Synthesis and antiplasmodial evaluation of novel (4-aminobutyloxy)quinolines” (Bioorg Med Chem Lett, 2013).
# What was measured:
# Plasmodium falciparum [1] = experiment: Antiplasmodial activity against erythrocyte form of chloroquine-sensitive Plasmodium falciparum D10 by parasite lactate dehydrogenase assay; type: functional, organism-based
# Outline: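 Asexual erythrocyte-stage cultures were maintained by a modified Trager–Jensen method. Samples were made as 20 mg/mL stocks in 100% DMSO and diluted in complete medium. The top test concentration was 100 µg/mL, with twofold serial dilution to 10 concentrations (lowest 0.2 µg/mL). Growth was read by parasite lactate dehydrogenase assay in triplicate on one occasion. IC50 came from full dose-response curves.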
# CHO = experiment: Cytotoxicity against CHO cells by MTT assay; type: cell-based; conditions: Cricetulus griseus
# Outline: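 CHO cell growth and survival was read colorimetrically with MTT. Samples were diluted in complete medium on the day of testing as 10-fold serial dilutions to 6 concentrations (100 down to 0.001 µg/mL). Emetine served as reference. Tests were run in triplicate on one occasion. IC50 was obtained by non-linear dose-response curve fitting.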
# Plasmodium falciparum [2] = experiment: Antiplasmodial activity against erythrocyte form of chloroquine-resistant Plasmodium falciparum Dd2 by parasite lactate dehydrogenase assay; type: functional, organism-based
# Outline: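 Continuous culture of asexual erythrocyte stages (modified Trager–Jensen); growth read by parasite lactate dehydrogenase assay (modified Makler). Samples from 20 mg/mL DMSO stock, diluted in complete medium; full dose-response, twofold serial dilutions from 100 µg/mL to 0.2 µg/mL (10 concentrations); chloroquine reference. Triplicate on one occasion; IC50 from non-linear curve fitting.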
# Plasmodium falciparum [3] = experiment: Resistance index, ratio of IC50 for chloroquine-resistant Plasmodium falciparum Dd2 to IC50 for chloroquine-sensitive Plasmodium falciparum D10; type: functional
# [4] = Selectivity index, ratio of IC50 for CHO cells to IC50 for chloroquine-sensitive Plasmodium falciparum D10; type: toxicity, cell-based; conditions: hamster, read-out: Ratio IC50
# Outline: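 Computed as IC50 from the CHO MTT assay divided by IC50 from the D10 pLDH assay. Both IC50 values came from full dose-response curves, each run in triplicate on one occasion.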
SMILES,IC50 (Plasmodium falciparum [1]) [µM],IC50 (CHO) [µM],IC50 (Plasmodium falciparum [2]) [µM],Ratio IC50 (Plasmodium falciparum [3]),selectivity ratio [4]
CCN(CC)CCCCOc1cccc2cccnc12,49.2,,,,
CCN(CC)CCCCOc1ccc(Cl)c2cccnc12,17.2,,,,
CCN(CC)CCCCOc1c(I)cc(Cl)c2cccnc12,9.02,,,,
CCN(CC)CCC(C)COc1cccc2cccnc12 (configuration not stated),100,,,,
CCN(CC)CCC(C)COc1c(Cl)cc(Cl)c2cccnc12 (configuration not stated),8.08,,,,
CCN(CC)CCC(C)COc1c(Cl)cc(Cl)c2ccc(C)nc12 (configuration not stated),3.95,224,0.68,0.17,57
CCN(CC)CCC(C)COc1c(I)cc(Cl)c2cccnc12 (configuration not stated),13,,,,
CCN(CC)CCC(C)COc1c(I)cc(I)c2cccnc12 (configuration not stated),13.9,,,,
CCN(CC)CCC(C)COc1c(Br)cc(Br)c2cccnc12 (configuration not stated),8.65,,,,
CCN(CC)CCCCOc1ccc2ncccc2c1,6.02,,,,
CCN(CC)CCCCOc1cccc2ncccc12,10.2,,,,
Clc1ccc(CNCCCCOc2ccc(Cl)c3cccnc23)cc1,9.99,,,,
CC(CCNCc1ccc(Cl)cc1)COc1cccc2cccnc12 (configuration not stated),5.64,,,,
Cc1ccc2c(Cl)cc(Cl)c(OCC(C)CCNCc3ccc(Cl)cc3)c2n1 (configuration not stated),2.44,4.11,0.26,0.11,2
CC(CCNCc1ccc(Cl)cc1)COc1c(I)cc(I)c2cccnc12 (configuration not stated),9.15,,,,
Clc1ccc(CNCCCCOc2ccc3ncccc3c2)cc1,7.29,211,> 1,,29
Clc1ccc(CNCCCCOc2cccc3ncccc23)cc1,7.01,237,,,34
CC(CCNCc1ccc(Cl)cc1)COc1cccc2ncccc12 (configuration not stated),23.1,,,,
CCN(CC)CCC(C)Cc1cc(Cl)c2cccnc2c1O (configuration not stated),1.01,4.8,0.15,0.15,5
CC[C@H]1CN2CCc3cc(OC)c(OC)cc3[C@@H]2C[C@@H]1C[C@H]1NCCc2cc(OC)c(OC)cc21 [EMETINE],,0.17,,,
